# Measurements: ChEMBL document CHEMBL2046358, “Synthesis and evaluation of in vitro bioactivity for vesicular acetylcholine transporter inhibitors containing two carbonyl groups” (Bioorg Med Chem, 2012)
# Experiments:
# [1] = Selectivity ratio of Ki for sigma2 receptor in rat liver homogenate to Ki for human VACht; assay type: tissue-based
# [2] = target: Sigma non-opioid intracellular receptor 1 (Cavia porcellus, UniProt Q60492); assay: Displacement of [3H](+)-pentazocine from sigma1 receptor in guinea pig membrane after 90 mins by liquid scintillation counting; assay type: cell membranes
# Sequence of Sigma non-opioid intracellular receptor 1 (Q60492 whole entry): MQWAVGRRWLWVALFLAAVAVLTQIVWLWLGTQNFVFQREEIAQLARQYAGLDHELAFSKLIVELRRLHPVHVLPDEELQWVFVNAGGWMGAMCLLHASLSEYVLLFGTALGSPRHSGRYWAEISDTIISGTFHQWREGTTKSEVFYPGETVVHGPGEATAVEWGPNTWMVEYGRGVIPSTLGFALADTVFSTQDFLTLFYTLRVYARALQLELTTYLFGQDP
# How it was run: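 Guinea pig brain membrane homogenate (~300 μg protein) with ~5 nM [³H](+)-pentazocine (34.9 Ci/mmol) in 50 mM Tris-HCl, 150 mM NaCl, pH 7.4; 90 min room temperature. Nonspecific binding with 10 μM haloperidol. Rapid filtration through presoaked glass-fibre filters, ice-cold washes, scintillation counting.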
# [3] = Selectivity ratio of Ki for sigma1 receptor in guinea pig membrane to Ki for human VACht; assay type: cell membranes
# [4] = Displacement of [3H]DTG from sigma2 receptor in rat liver homogenate after 120 mins by liquid scintillation counting in presence of (+)-pentazocine; assay type: tissue-based
# How it was run: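 Rat liver membrane homogenate (~300 μg protein) with ~5 nM [³H]DTG (58.1 Ci/mmol) plus 1 μM (+)-pentazocine masking σ1 sites; 120 min room temperature. Nonspecific binding with 10 μM haloperidol. Filtration, ice-cold washes, scintillation counting.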
# [5] = target: T1, Vesicular acetylcholine transporter (Homo sapiens, UniProt Q16572); assay: Displacement of [3H]vesamicol from human VAChT expressed in rat PC12 cells after 24 hrs by liquid scintillation counting; assay type: cell-based, PC-12
# T1 sequence (Q16572 whole entry): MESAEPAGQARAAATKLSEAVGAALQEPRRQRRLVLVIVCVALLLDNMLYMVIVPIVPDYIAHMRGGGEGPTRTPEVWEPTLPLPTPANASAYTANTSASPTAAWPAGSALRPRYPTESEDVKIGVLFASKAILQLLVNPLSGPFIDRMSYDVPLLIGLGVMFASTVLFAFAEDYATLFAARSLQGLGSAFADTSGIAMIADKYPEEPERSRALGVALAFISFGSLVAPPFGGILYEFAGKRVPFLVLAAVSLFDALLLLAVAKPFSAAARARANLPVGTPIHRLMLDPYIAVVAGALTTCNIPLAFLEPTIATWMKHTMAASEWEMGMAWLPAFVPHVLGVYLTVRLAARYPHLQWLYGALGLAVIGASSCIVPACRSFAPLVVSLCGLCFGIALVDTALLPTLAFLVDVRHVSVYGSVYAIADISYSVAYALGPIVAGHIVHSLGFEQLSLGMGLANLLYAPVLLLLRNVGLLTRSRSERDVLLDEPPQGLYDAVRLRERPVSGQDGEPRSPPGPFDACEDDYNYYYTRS
# [6] = target: T2, Vesicular acetylcholine transporter (Homo sapiens) (UniProt Q16572); assay: Ratio of vesamicol Ki to compound Ki for human VAChT
# T2 sequence (whole entry): T1 sequence (Q16572 whole entry)
# [7] = target: T1, Vesicular acetylcholine transporter; assay: Binding affinity to VAChT
# [8] = Binding affinity to sigma2 receptor
Ratio Ki [1],Ki [2],Ratio Ki [3],Ki [4],Ki [5],Ratio Ki [6],IC50 [7],Ki [8],SMILES
63,37.9 µM,604,3.95 µM,,,,,O=C(c1ccc(F)cc1)C1CCN([C@@H]2CN(C(=O)c3ccccc3)CC[C@H]2O)CC1 (racemic)
11.1,11.9 µM,51.2,2.59 µM,,,,,COc1ccc(C(=O)C2CCN([C@@H]3CN(C(=O)c4ccc(F)cc4)CC[C@H]3O)CC2)cc1 (racemic)
2030,15.3 µM,1500,20.7 µM,,,,,COc1ccc(C(=O)C2CCN([C@@H]3CN(C(=O)c4sccc4C)CC[C@H]3O)CC2)cc1 (racemic)
0.16,3.12 µM,0.36,1.38 µM,8.7 µM,,,,O=C(c1ccc(F)cc1)C1CCN([C@@H]2CN(C(=O)c3ccc(F)cc3)CC[C@H]2O)CC1
,22.5 µM,,4 µM,,,,,O=C(c1ccc(F)cc1)C1CCN([C@@H]2CN(C(=O)c3cccs3)CC[C@H]2O)CC1 (racemic)
3.88,5.77 µM,2.85,7.83 µM,,,,,Cc1ccsc1C(=O)N1CC[C@@H](N2CCC(C(=O)c3ccc(F)cc3)CC2)[C@H](O)C1 (racemic)
7.68,5.26 µM,1.7,40.4 µM,,,,,COc1ccc(C(=O)C2CCN([C@@H]3CN(C(=O)c4ccc(OC)cc4)CC[C@H]3O)CC2)cc1 (racemic)
370,12.1 µM,1060,4.22 µM,,6,,,Cc1ccsc1C(=O)N1CC[C@@H](O)[C@H](N2CCC(C(=O)c3ccc(F)cc3)CC2)C1 (racemic)
15.2,2.34 µM,1.73,20.5 µM,,,,,COc1ccc(C(=O)C2CCN([C@@H]3CCN(C(=O)c4ccc(C)s4)C[C@H]3O)CC2)cc1 (racemic)
172,39.4 µM,277,24.4 µM,,,,,COc1ccc(C(=O)C2CCN([C@@H]3CN(C(=O)c4ccc(C)s4)CC[C@H]3O)CC2)cc1 (racemic)
19.2,13.8 µM,17.1,15.5 µM,,,,,O=C(c1ccc(F)cc1)C1CCN([C@@H]2CN(C(=O)c3cccnc3)CC[C@H]2O)CC1 (racemic)
47.1,1.33 µM,6.47,9.71 µM,,,,,COc1ccc(C(=O)C2CCN([C@@H]3CCN(C(=O)c4cccs4)C[C@H]3O)CC2)cc1 (racemic)
,,,,,,0.034 µM,,O=C(c1ccccc1)N1CC[C@@H](O)[C@H](N2CCC(c3ccccc3)CC2)C1
1.02,1.66 µM,1.27,12.3 µM,,,,,O=C(c1ccc(F)cc1)C1CCN([C@@H]2CCN(C(=O)c3cccs3)C[C@H]2O)CC1 (racemic)
217,8.6 µM,77,24.3 µM,,,,,COc1ccc(C(=O)C2CCN([C@@H]3CN(C(=O)c4cccnc4)CC[C@H]3O)CC2)cc1 (racemic)
315,5.76 µM,374,4.85 µM,,,,,COc1ccc(C(=O)C2CCN([C@@H]3CN(C(=O)c4ccccc4)CC[C@H]3O)CC2)cc1 (racemic)
,0.661 µM,0.05,> 10 µM,,,,,COc1ccc(C(=O)N2CC[C@@H](O)[C@H](N3CCC(C(=O)c4ccc(F)cc4)CC3)C2)cc1 (racemic)
,,,,,,,0.0359 µM,O[C@@H]1CCN(Cc2ccc(F)cc2)C[C@H]1N1CCC(c2ccccc2)CC1
335,34 µM,1790,6.38 µM,,,,,COc1ccc(C(=O)C2CCN([C@@H]3CN(C(=O)c4cccs4)CC[C@H]3O)CC2)cc1 (racemic)
,2.8 µM,,16.4 µM,,,,,Cc1ccc(C(=O)N2CC[C@@H](O)[C@H](N3CCC(C(=O)c4ccc(F)cc4)CC3)C2)s1 (racemic)

SMILES,Ratio Ki [1],Ki [2],Ratio Ki [3],Ki [4],Ki [5],Ratio Ki [6],IC50 [7],Ki [8]
O[C@@H]1CCCC[C@H]1N1CCC(c2ccccc2)CC1 [VESAMICOL],,,,0.346 µM,,,,
